Results on six molecules are retold here after PMC10922391 (Cell chemical biology, 2023).

For one assay, the system named is comCDE locus. The assay is described as follows: Luciferase reporter assay of comCDE locus activation. To be noted: PcomCDEluc reporter; for activity relative to each other / activity class of CSP derivatives: luminescence, 20 min, 37 °C. The assay is classed as cell-based, S. sanguinis VMC66. The method in brief:
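Overnight VMC66 PcomCDEluc reporter culture diluted 1:10 and held 30 min at 37 °C, 5% CO2. 198 μL per well received 2 μL DMSO or serially diluted synthetic peptide. After 20 min at 37 °C, 5% CO2, luminescence was read on a plate reader. EC50 values were fitted from three independent experiments.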
For orientation: A reporter such as luciferase makes a cellular process visible.

In another assay the test system is S. sanguinis. Nature of the assay: CSP-induced DNA transformation efficiency. The assay is classed as cell-based. To be noted: C+Y media. An outline of the steps: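 Cultures grown in THY or C+Y (a chemically defined medium with 2.2 g/L yeast extract) at 37 °C, 5% CO2. Diluted culture (500 μL) mixed with 113 nM CSP and 10 ng target DNA (linear knockout cassette or blank plasmid). Incubated a further 90 min, then plated on THY with selective antibiotic. Colonies counted after two days. Mean of three independent replicates with standard deviation.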

The test system of assay [1] is S. sanguinis harboring toxicity reporter. The assay is described as follows: Competence-coupled toxicity reporter growth assay. Format: cell-based. To be noted: 5-FOA final 1 mg/mL in THY; OD600 at 12 h; WT S. sanguinis + RT; n = 3.

Take H-DLRGVPNPWGWIFG-OH: the “potency of CSP analog lacking the C-terminal AA” value in the assay with comCDE locus (Figure S1) is recorded as “significantly less-potent”.
With H-DLRGVPNPWGWIFGR-OH [15mer], the “transformation efficiency, C+Y vs THY” value in the assay with S. sanguinis is “drop in transformation efficiency”. Also, the “activity relative to each other / activity class of CSP derivatives” value in the assay on comCDE locus is “similarly active”.
Turning to H-FWDLRGVPNPWGWIFGR-OH [17mer], the “activity relative to each other / activity class of CSP derivatives” value in the assay on comCDE locus is “inactive”.
With `O=C(O)c1[nH]c(=O)[nH]c(=O)c1F` [5’-FOA, 5-Fluoroorotic acid], the “competence-coupled growth defect with toxicity reporter, WT” value in assay [1] is listed as “could induce significant growth defect in WT S. sanguinis background”.
Regarding H-WDLRGVPNPWGWIFGR-OH [16mer], in the assay on comCDE locus, the “activity relative to each other / activity class of CSP derivatives” value is “similarly active”.
As to H-TFWDLRGVPNPWGWIFGR-OH [18mer], in the assay on comCDE locus, the “activity relative to each other / activity class of CSP derivatives” value was “inactive”.
